From PubChem BioAssay
Calpain2 inh = blocks pig calpain II enzyme activity | 0.37% of 220,000 active | AID 1236 | inhibition, % at 16 µM | purified calpain II, fluorogenic peptide substrate, 30 min;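 active = inhibition above about 50%, limit read from the data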
Arbovirus inh = antivirals against arbovirus infection; arbovirus infection cell-based antiviral screen; inhibition, % at 10 µM; 0.37% of 200,000 active; AID 1251; in the data active = inhibition above about 30%
Biofilm kill mix = mixtures killing C. albicans biofilm | C. albicans biofilm persisters + clotrimazole, fluorescence viability; primary screen in compound mixtures of four per well | inhibition, % at 7.6 µM | 0.02% of 120,000 active | AID 1242;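 active = inhibition above 30.3% in the primary screen of four-compound pools, then above 30% when the compound was retested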;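 note: compounds exposed to preformed 24 h biofilms for 48 h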
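Test system: C. albicans CAF4-2 wild-type biofilms; buffer or medium: RPMI/MOPS medium, pH 7.0; schedule: 24 h biofilm formation, then 48 h compound exposure, 37 °C; detection: Alamar Blue fluorescence; measure: percent inhibition of biofilm viability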
Mcl1-Noxa inh = disrupts binding of human Mcl-1 to Noxa peptide; TR-FRET Mcl-1/Noxa peptide binding, 2 h; inhibition, % at 21.7 µM; Q07820; AID 1022; 1.5% of 220,000 active;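 active = compounds that cut the protein-peptide binding signal by more than 50% relative to plate controls in a single-dose test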;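 note: His-tagged Mcl-1 with rhodamine Noxa BH3 peptide and terbium anti-His antibody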
Target sequence (Q07820 whole entry, looked up): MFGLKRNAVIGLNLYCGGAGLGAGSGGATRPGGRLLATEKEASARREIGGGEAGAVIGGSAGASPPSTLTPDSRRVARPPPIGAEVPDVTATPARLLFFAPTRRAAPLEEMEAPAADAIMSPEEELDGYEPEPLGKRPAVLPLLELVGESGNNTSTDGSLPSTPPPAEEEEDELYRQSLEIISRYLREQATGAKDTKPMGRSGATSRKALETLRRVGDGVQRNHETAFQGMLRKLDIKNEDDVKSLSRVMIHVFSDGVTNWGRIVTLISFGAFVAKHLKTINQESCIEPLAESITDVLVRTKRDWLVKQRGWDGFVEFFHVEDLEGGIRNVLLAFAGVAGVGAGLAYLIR
Bim-Mcl-1 = inhibitors of Bim-Mcl-1 interaction, human; 0.1% of 190,000 active; Bead-based flow cytometry, Bim peptide-Mcl-1 binding; inhibition, % at 10 µM; Q07820; in the data active = inhibition above about 40%
Mcl1 Bid PPI = disrupts binding of human Mcl-1 to Bid peptide. TR-FRET Mcl-1/Bid-Dy647 peptide binding, 1536-well. inhibition, % at 21.7 µM. 0.97% of 220,000 active;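 active = compounds that cut the binding signal by more than half at the single screening dose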;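 note: His-tagged Mcl-1 with europium anti-His antibody binding Bid BH3 peptide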
Each line names hits and unclear results; the compound was inactive in the other large screens. In the library only some 2.8% were active in any assay of this set; here they are far more common.

Cc1cccc(NC(=O)CSc2nnc(-c3ccco3)c(-c3ccco3)n2)c1C	Mcl1-Noxa inh 95 (no result: Biofilm kill mix)
O=[N+]([O-])c1ccc(O)c(/C=N/Nc2ccc(Cl)nn2)c1	Mcl1-Noxa inh 79 (no result: Biofilm kill mix)
O=C1NC(=S)N(C(=O)c2ccc(F)cc2)/C1=C/c1cccnc1	none (no result: Arbovirus inh, Bim-Mcl-1)
Fc1cccc(Cl)c1CNc1ccc(N2CCCC2)cc1	Mcl1-Noxa inh 72
O=C(/C=C\c1ccco1)c1ccc(NC(=O)c2ccco2)cc1	Mcl1-Noxa inh 76
Cc1[nH]n(-c2ccc(Cl)c(Cl)c2)c(=O)c1CCO	none
CN(C)c1ccc(C(c2nnnn2C(C)(C)C)N2CCc3ccccc3C2)cc1 (stereo not drawn)	Mcl1-Noxa inh 68 (no result: Biofilm kill mix)
Oc1cc2c(cc1O)C1c3ccc(O)c(O)c3OCC1(O)C2 (stereo not drawn)	Mcl1-Noxa inh 82.3
CCn1c2ccccc2c2cc(NC(=O)COC(=O)c3cc(S(N)(=O)=O)c(Cl)cc3Cl)ccc21	none
O=C(COC(=O)c1ccc(NS(=O)(=O)c2cccs2)cc1)NCc1ccco1	Mcl1-Noxa inh 107 (no result: Arbovirus inh, Bim-Mcl-1)
COc1ccc(N2CCN(C(c3ccccc3OC)c3nnnn3C3CCCC3)CC2)cc1 (stereo not drawn)	none (no result: Biofilm kill mix)
COC(=O)CSc1nc(C)c(C)c(C)c1C(N)=O	Mcl1 Bid PPI 70
O=C(NNC(=O)c1ccc(Br)o1)c1ccc(NC(=O)c2ccccc2)cc1	none
CCOC(=O)c1c(O)c2c(n(Cc3ccco3)c1=O)CCCC2	Arbovirus inh 31 (no result: Biofilm kill mix)
CCOC(=O)C1CCN(C(c2ccccn2)c2c(C)[nH]c3ccccc23)CC1 (stereo not drawn)	Mcl1-Noxa inh 59 (no result: Biofilm kill mix)
Cc1nn(C2CCS(=O)(=O)C2)c(Cl)c1/C=C/C(=O)OCC(=O)c1cc(C)n(-c2ccc(F)cc2)c1C (stereo not drawn)	none
Cc1ccc(-n2nnnc2C(Cl)(Cl)c2nnnn2-c2ccc(C)cc2)cc1	Mcl1-Noxa inh 53 (no result: Biofilm kill mix)
COc1ccc(N2CCN(C(=O)Cc3ccc(Br)cc3)CC2)cc1	none (no result: Arbovirus inh, Bim-Mcl-1)
Cc1ccc(-n2cnnn2)c2cccnc12	Mcl1 Bid PPI 57 (no result: Biofilm kill mix)
CCS(=O)(=O)c1ccc(S(=O)(=O)CC)s1	Calpain2 inh 52, Mcl1 Bid PPI 70 (no result: Biofilm kill mix)
COc1ccc(CN2C(=O)Cc3c2nc(N)c2c(N)nc(N4CCCCC4)c(C#N)c32)cc1	Mcl1-Noxa inh 58
CCOC(=O)N1CCC(n2c(SCC(=O)c3ccccc3)nc3ccsc3c2=O)CC1	Mcl1 Bid PPI 65 (no result: Biofilm kill mix)
O=C(Nc1ccc(N2CCCCCC2)cc1)c1ccccc1Cl	Mcl1-Noxa inh 52
COc1ccc(CCNC(=O)COC(=O)Cc2ccc(OC)cc2)cc1	none
Cc1cc(C)n(-c2ccc(C(=O)NC3CCCCC3)cc2)n1	none
Cc1ccc(S(=O)(=O)Nc2ccccn2)cc1[N+](=O)[O-]	none
COc1ccc(N2CCN(c3oc(COc4ccc(Cl)cc4Cl)nc3C#N)CC2)cc1	Calpain2 inh 51 (no result: Biofilm kill mix)
CC(=O)Nc1ccc(S(=O)(=O)NCC(CCC(=O)O)C(F)(F)F)cc1 (stereo not drawn)	Mcl1-Noxa inh 60
COc1ccc(-c2csc(Nc3ncccc3C)n2)cc1	none
CC(C)CNC(=S)NC(=O)c1ccc(F)cc1	none
CC(C)(C)c1ccc(CN2N=Nc3ccccc3S2(=O)=O)cc1	Mcl1-Noxa inh 77.4 (no result: Biofilm kill mix)
CC(C)[C@H](NC(=O)NCCC1=CCCCC1)C(=O)O	Mcl1 Bid PPI 94 (no result: Arbovirus inh, Bim-Mcl-1)
O=C(O)[C@H](Cc1ccccc1)N1Cc2ccccc2C1=O	Mcl1 Bid PPI 72.3 (no result: Biofilm kill mix)
Cc1ccc(N2C(=O)c3cccc4c(N)ccc(c34)C2=O)c2cccnc12	none (no result: Arbovirus inh, Bim-Mcl-1)
Cc1ccc(S(N)(=O)=O)cc1NC(=O)/C=C/c1ccc2c(c1)OCO2	none
c1csc(Cc2nn3c(-c4n[nH]c5c4CCC5)nnc3s2)c1	Mcl1-Noxa inh 54 (no result: Biofilm kill mix)
O=C(NCC(=O)N1CCN(c2ncccn2)CC1)c1cccs1	none (no result: Biofilm kill mix)
N/C(=N\OC(=O)COc1ccc2ccccc2c1)c1cccnc1	Mcl1 Bid PPI 61
O=C(Nc1nc2ccc([N+](=O)[O-])cc2s1)c1ccco1	Mcl1-Noxa inh 56
O=C(Nc1ccc2c(c1)OCO2)c1c(F)c(F)c(F)c(F)c1F	Calpain2 inh 52.0 (no result: Biofilm kill mix)
O=C(CN1C(=O)c2ccccc2C1=O)Nc1ccc(-c2nc3ccccc3o2)cc1	Calpain2 inh 95.9 (no result: Biofilm kill mix)
